This note sets out measurements from ChEMBL document CHEMBL3351276, “Structural basis for rational design of inhibitors targeting Trypanosoma cruzi sterol 14α-demethylase: two regions of the enzyme molecule potentiate its inhibition” (J Med Chem, 2014).

For assay [1], the target named is Sterol 14-alpha demethylase (Trypanosoma cruzi (strain CL Brener)) (UniProt Q7Z1V1). Put plainly: Binding affinity to Trypanosoma cruzi CYP51 by spectral ligand binding assay. The gist of the method:
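Full-length Tulahuen T. cruzi CYP51 at ~1 μM in 20 mM K-phosphate pH 7.4, 200 mM NaCl, 0.1 mM EDTA, 25 °C, 5 cm path. Ligand is titrated 0.2–2.0 μM in 0.2 μM steps, with DMSO matched in the reference cuvette. The Soret red-shift difference spectra (peak-to-trough ΔA) are fit to a quadratic tight-binding equation, giving Ks and ΔAmax/Ks.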

Assay [2] shares this target. Put plainly: Inhibition of Trypanosoma cruzi CYP51 assessed as substrate conversion level using [3H]eburicol substrate at inhibitor/enzyme molar ratio of 2 after 1 hr by HPLC method. Details: scale not given: the % may be the effect or the level left. A digest of the protocol: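 Reconstituted full-length CYP51 (1 μM) with 2 μM CPR, 100 μM dilauroylphosphatidylcholine, and an isocitrate dehydrogenase/isocitrate system in 20 mM MOPS pH 7.4, 50 mM KCl, 5 mM MgCl₂, 10% glycerol. [³H]eburicol is final 50 μM; enzyme/substrate/inhibitor ratio is 1:50:2. After 5 min preincubation at 37 °C, 100 μM NADPH starts the 1 h reaction. Sterols are ethyl acetate-extracted and resolved by reverse-phase HPLC with radiodetection.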

Assay [3] relates to Trypanosoma cruzi. Put plainly: Antitrypanosomal activity against Trypanosoma cruzi Tulahuen trypomastigotes expressing green florescent protein infected in cardiomyocytes assessed as inhibition of parasite growth after 72 hrs by fluorescence microscopy. The class given is functional, organism-based. A digest of the protocol: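 GFP-expressing T. cruzi Tulahuen 20A-clone trypomastigotes infect cardiomyocyte monolayers at 10 parasites per cell in DMEM + 10% FBS; unbound parasites are washed off. At 24 h, inhibitors (1–25 nM, in DMSO/phenol-red-free DMEM) are added and cultured 48 h, in triplicate. At 72 h, infection is read as fluorescence (RFU), or cells are fixed in paraformaldehyde and stained with DAPI/phalloidin for microscopy. Posaconazole is the control.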

Assay [4] relates to Trypanosoma cruzi. Put plainly: Antitrypanosomal activity against Trypanosoma cruzi Tulahuen trypomastigotes expressing green florescent protein infected in cardiomyocytes assessed as inhibition of parasite growth at 10 nM after 72 hrs by fluorescence microscopy. The class given is functional.

Each structure is given as a SMILES string.

Sequence of Sterol 14-alpha demethylase (Trypanosoma cruzi (strain CL Brener)) (Q7Z1V1 whole entry, looked up): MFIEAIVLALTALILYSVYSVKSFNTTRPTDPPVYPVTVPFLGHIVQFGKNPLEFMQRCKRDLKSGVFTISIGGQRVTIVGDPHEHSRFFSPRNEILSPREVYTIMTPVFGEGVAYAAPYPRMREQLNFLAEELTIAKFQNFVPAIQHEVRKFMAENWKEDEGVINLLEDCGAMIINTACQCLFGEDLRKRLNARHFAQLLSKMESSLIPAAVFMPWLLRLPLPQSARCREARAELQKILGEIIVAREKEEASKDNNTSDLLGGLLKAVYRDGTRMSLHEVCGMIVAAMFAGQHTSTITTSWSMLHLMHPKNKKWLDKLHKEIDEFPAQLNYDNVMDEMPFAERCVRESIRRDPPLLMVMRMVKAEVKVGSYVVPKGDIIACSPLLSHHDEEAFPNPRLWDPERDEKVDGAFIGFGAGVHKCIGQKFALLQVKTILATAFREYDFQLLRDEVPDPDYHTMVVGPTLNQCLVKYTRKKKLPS

In turn, `O=C(NCCCn1ccnc1)O[C@H](Cn1ccnc1)c1ccc(F)cc1` displayed a Ks in assay [1] of 0.6 µM. In addition, the Activity in assay [2] was 93.9%.

As to `O=C(O[C@@H](Cn1ccnc1)c1ccccc1)c1ccc(-c2ccccc2)cc1`, the Ks in assay [1] is 0.087 µM. In assay [2], the Activity is 79.5%. Also, the EC50 in the assay on Trypanosoma cruzi [3] came out at 15 nM. In the assay with Trypanosoma cruzi [4], the inhibition at 0.01 µM was 29.5%.

As for `O=C(O[C@H](Cn1ccnc1)c1ccccc1)c1ccc(-c2ccccc2)cc1`, in assay [1], the Ks came to 0.046 µM. Moreover, the Activity in assay [2] was determined as 0.7%. For the same compound, the EC50 in the assay with Trypanosoma cruzi [3] turned out to be 1.2 nM. The inhibition at 0.01 µM in the assay on Trypanosoma cruzi [4] is 76.3%.

For `CC(C)c1ccc(NC(=O)O[C@H](Cn2ccnc2)c2ccc(Cl)cc2)cc1`, the Activity in assay [2] was found to be 1.9%. The EC50 in the assay on Trypanosoma cruzi [3] was determined as 1 nM. Besides, the inhibition at 0.01 µM in the assay with Trypanosoma cruzi [4] was found to be 74.5%.

In the case of `O=C(Nc1ccc(N2CCN(c3ccc(Cl)c(Cl)c3)CC2)cc1)O[C@@H](Cn1ccnc1)c1ccc(Cl)cc1Cl`, the Activity in assay [2] worked out at 0.8%. Also, in the assay with Trypanosoma cruzi [3], the EC50 was 1.2 nM. Further, the inhibition at 0.01 µM in the assay on Trypanosoma cruzi [4] amounted to 83%.

For the compound `CC[C@@H]([C@H](C)O)n1ncn(-c2ccc(N3CCN(c4ccc(OC[C@@H]5CO[C@@](Cn6cncn6)(c6ccc(F)cc6F)C5)cc4)CC3)cc2)c1=O` [POSACONAZOLE], the EC50 with Trypanosoma cruzi [3] worked out at 5 nM. In addition, in the assay with Trypanosoma cruzi [4], the inhibition at 0.01 µM was 64%.

The compound `O=C(Nc1ccc(Sc2ccc([N+](=O)[O-])cc2)cc1)O[C@@H](Cn1ccnc1)c1ccc(Cl)cc1` showed a Ks in assay [1] of 0.715 µM. For the same compound, the Activity in assay [2] is 52.5%. Also, the EC50 in the assay with Trypanosoma cruzi [3] worked out at 2.5 nM. Further, the inhibition at 0.01 µM in the assay with Trypanosoma cruzi [4] amounted to 62.5%.

Take `O=C(NCCCn1ccnc1)O[C@@H](Cn1ccnc1)c1ccc(F)cc1`: the Ks in assay [1] stood at 0.087 µM. Moreover, the Activity in assay [2] came out at 89.2%.

`O=C(Nc1ccc(Sc2ccc([N+](=O)[O-])cc2)cc1)O[C@H](Cn1ccnc1)c1ccc(Cl)cc1` gave a Ks in assay [1] of 0.162 µM. Further, in assay [2], the Activity was determined as 12.5%. The EC50 in the assay on Trypanosoma cruzi [3] amounted to 1.5 nM. The inhibition at 0.01 µM in the assay with Trypanosoma cruzi [4] was 70%.

As to `CC(C)c1ccc(NC(=O)O[C@@H](Cn2ccnc2)c2ccc(Cl)cc2)cc1`, the Activity in assay [2] turned out to be 90%. Further, in the assay on Trypanosoma cruzi [3], the EC50 worked out at 22 nM. Besides, the inhibition at 0.01 µM in the assay with Trypanosoma cruzi [4] was 30.5%.

Turning to `CC(C)c1ccc(NC(=O)O[C@@H](Cn2ccnc2)c2ccc(F)cc2)cc1`, in assay [1], the Ks turned out to be 0.083 µM. The Activity in assay [2] was 86.5%. Moreover, the EC50 in the assay with Trypanosoma cruzi [3] is 20 nM. Also, in the assay on Trypanosoma cruzi [4], the inhibition at 0.01 µM came to 32.1%.

As for `O=C(Nc1ccc(N2CCN(c3ccc(Cl)c(Cl)c3)CC2)cc1)O[C@H](Cn1ccnc1)c1ccc(Cl)cc1Cl`, the Activity in assay [2] came to 3.8%. Besides, the concentration giving a half-maximal response (EC50) in the assay with Trypanosoma cruzi [3] was found to be 1.3 nM. For the same compound, the inhibition at 0.01 µM in the assay on Trypanosoma cruzi [4] worked out at 73.5%.

The compound `CC(C)c1ccc(NC(=O)O[C@H](Cn2ccnc2)c2ccc(F)cc2)cc1` came in with a Ks in assay [1] of 0.032 µM. In assay [2], the Activity worked out at 8.5%. In the assay with Trypanosoma cruzi [3], the EC50 turned out to be 5.5 nM. The inhibition at 0.01 µM with Trypanosoma cruzi [4] was 69.3%.
